Source: ChEMBL document CHEMBL3808280, “GroEL/ES inhibitors as potential antibiotics” (Bioorg Med Chem Lett, 2016)

Assays:
[1] = biological target: T1, E. coli GroEL/ES (Escherichia coli, UniProt P0A6F5); test: Inhibition of Escherichia coli GroEL/GroES using Escherichia coli GroEL expressed in Escherichia coli DH5alpha cells and Escherichia coli GroES expressed in Escherichia coli BL21(DE3) cells assessed as inhibition of denatured rhodanese refolding by measuring reduction in thiocyanate production incubated for 60 mins by micro plate reader analysis
How it was run: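 Urea-denatured rhodanese bound to GroEL/GroES in folding buffer containing thiosulfate. After 60 min at 37°C, thiocyanate reaction (KCN, thiosulfate, phosphate) run, then formaldehyde quench and ferric nitrate added. Fe(SCN)3 read at 460 nm after 15 min RT, with protein-free baseline plates.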

[2] = biological target: T1, E. coli GroEL/ES; test: Inhibition of Escherichia coli GroEL/GroES using Escherichia coli GroEL expressed in Escherichia coli DH5alpha cells and Escherichia coli GroES expressed in Escherichia coli BL21(DE3) cells assessed as reduction in native refolded rhodanese-mediated thiocyanate production by micro plate reader analysis
[3] = biological target: T1, E. coli GroEL/ES; test: Inhibition of Escherichia coli GroEL/GroES using Escherichia coli GroEL expressed in Escherichia coli DH5alpha cells and Escherichia coli GroES expressed in Escherichia coli BL21(DE3) cells assessed as reduction in pig heart native refolded MDH-mediated NADH production by micro plate reader analysis
How it was run: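 Native MDH counter-screen. GroEL/ES-dMDH refolding run 60 min at 37°C, then EDTA-quenched without compound. IC50 averaged from at least triplicate.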

[4] = biological target: T1, E. coli GroEL/ES; test: Inhibition of Escherichia coli GroEL/GroES using Escherichia coli GroEL expressed in Escherichia coli DH5alpha cells and Escherichia coli GroES expressed in Escherichia coli BL21(DE3) cells assessed as inhibition of denatured pig heart MDH refolding by measuring reduction in NADH production incubated for 60 mins by micro plate reader analysis
How it was run: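 Denatured MDH (guanidine-HCl/DTT, 30 min RT) bound to GroEL with GroES in Tris pH 7.4, KCl, MgCl2, DTT buffer. 60 min at 37°C, EDTA quench to 100 mM. Refolded MDH activity read with mesoxalate/NADH at 340 nm. Log-averaged IC50 from replicates.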

[5] = test system: Escherichia coli; test: Antibacterial activity against Escherichia coli DH5alpha assessed as reduction in bacterial growth incubated for 6 to 8 hrs; type: functional, organism-based; conditions: DH5[alpha]
[6] = test system: Escherichia coli; test: Antibacterial activity against acrB-deficient Escherichia coli MC4100 assessed as reduction in bacterial growth incubated for 6 to 8 hrs; type: functional, organism-based
[7] = test system: Escherichia coli; test: Antibacterial activity against Escherichia coli SM101 assessed as reduction in bacterial growth incubated for 12 hrs by UV-Vis spectrophotometric analysis; type: functional, organism-based; conditions: SM101, 12 h
[8] = test system: Bacillus subtilis; test: Antibacterial activity against Bacillus subtilis 168 assessed as reduction in bacterial growth incubated for 6 to 8 hrs; type: functional, organism-based; conditions: subsp. subtilis str. 168
[9] = test system: Enterococcus faecium; test: Antibacterial activity against multidrug resistant Enterococcus faecium NCTC 7171 (ATCC 19434) assessed as reduction in bacterial growth incubated for 6 to 8 hrs; type: functional, organism-based
How it was run: (§1)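 Broth proliferation assay. S. aureus and MRSA grown in ATCC Medium 18, other pathogens in Brain Heart Infusion. Stagnant incubation at 37°C under breathable seal. OD600 read at mid-log (6-8 h) and corrected with bacteria-free baseline plates. EC50 by variable-slope nonlinear fit, at least triplicate.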

[10] = test system: Staphylococcus aureus; test: Antibacterial activity against methicillin resistant Staphylococcus aureus subsp. aureus HPV107 (ATCC BAA-44) assessed as reduction in bacterial growth incubated for 6 to 8 hrs; type: functional, organism-based; how it was run: as §1
[11] = biological target: T2, HSP60/HSP10 (Homo sapiens, UniProt P10809); test: Inhibition of human HSP60/HSP10 expressed in Escherichia coli Rosetta2(DE3) cells assessed as inhibition of denatured pig heart MDH refolding by measuring reduction in NADH production incubated for 60 mins by micro plate reader analysis
How it was run: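 Pig heart MDH was denatured in guanidine-HCl (dMDH) and complexed with HSP60, then HSP10, in Tris pH 7.4/KCl/MgCl2/DTT buffer. EDTA quench (100 mM final); refolded MDH activity was followed with mesoxalate/NADH at 340 nm.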

[12] = biological target: T2, HSP60/HSP10; test: Inhibition of human HSP60/HSP10 expressed in Escherichia coli Rosetta2(DE3) cells assessed as reduction in denatured pig heart MDH ATPase activity by malachite green dye based assay
[13] = Cytotoxicity against human THLE3 cells assessed as reduction in cell viability after 48 hrs by alamar blue assay; type: cell-based; conditions: THLE3, 48 h
[14] = test system: HEK293; test: Cytotoxicity against HEK293 cells assessed as reduction in cell viability after 48 hrs by alamar blue assay; type: cell-based; conditions: Homo sapiens, HEK293, 48 h
[15] = test system: Klebsiella pneumoniae subsp. pneumoniae; test: Antibacterial activity against multidrug resistant Klebsiella pneumoniae subsp. pneumoniae NCTC 9633 (ATCC 13883) assessed as reduction in bacterial growth incubated for 6 to 8 hrs; type: functional, organism-based; how it was run: as §1
[16] = test system: Acinetobacter baumannii; test: Antibacterial activity against multidrug resistant Acinetobacter baumannii 2208 (ATCC 19606) assessed as reduction in bacterial growth incubated for 6 to 8 hrs; type: functional; how it was run: as §1
[17] = test system: Pseudomonas aeruginosa; test: Antibacterial activity against multidrug resistant Pseudomonas aeruginosa NCTC 10332 (ATCC 10145) assessed as reduction in bacterial growth incubated for 6 to 8 hrs; type: functional, organism-based; how it was run: as §1
[18] = test system: Enterobacter cloacae; test: Antibacterial activity against multidrug resistant Enterobacter cloacae subsp. cloacae CDC 442-68 (ATCC 13047) assessed as reduction in bacterial growth incubated for 6 to 8 hrs; type: functional, organism-based; how it was run: as §1
[19] = test system: Staphylococcus aureus; test: Antibacterial activity against methicillin susceptible Staphylococcus aureus subsp. aureus Seattle 1945 (ATCC 25923) assessed as reduction in bacterial growth incubated for 6 to 8 hrs

T1 sequence (P0A6F5 whole entry, looked up): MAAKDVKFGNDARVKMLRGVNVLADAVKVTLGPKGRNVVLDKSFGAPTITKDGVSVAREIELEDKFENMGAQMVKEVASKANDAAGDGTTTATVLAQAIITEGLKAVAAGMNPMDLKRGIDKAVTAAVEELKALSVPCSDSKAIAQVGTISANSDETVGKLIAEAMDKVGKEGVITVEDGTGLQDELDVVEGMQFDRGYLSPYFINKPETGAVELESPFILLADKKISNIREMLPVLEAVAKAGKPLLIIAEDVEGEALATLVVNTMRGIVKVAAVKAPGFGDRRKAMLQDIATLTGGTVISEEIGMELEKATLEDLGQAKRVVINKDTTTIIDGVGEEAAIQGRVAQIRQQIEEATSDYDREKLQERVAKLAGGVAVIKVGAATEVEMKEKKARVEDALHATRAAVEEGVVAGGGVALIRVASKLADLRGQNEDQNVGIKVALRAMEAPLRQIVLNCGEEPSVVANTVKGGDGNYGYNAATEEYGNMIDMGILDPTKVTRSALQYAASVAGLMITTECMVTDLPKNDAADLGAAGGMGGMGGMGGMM
T2 sequence (P10809 whole entry): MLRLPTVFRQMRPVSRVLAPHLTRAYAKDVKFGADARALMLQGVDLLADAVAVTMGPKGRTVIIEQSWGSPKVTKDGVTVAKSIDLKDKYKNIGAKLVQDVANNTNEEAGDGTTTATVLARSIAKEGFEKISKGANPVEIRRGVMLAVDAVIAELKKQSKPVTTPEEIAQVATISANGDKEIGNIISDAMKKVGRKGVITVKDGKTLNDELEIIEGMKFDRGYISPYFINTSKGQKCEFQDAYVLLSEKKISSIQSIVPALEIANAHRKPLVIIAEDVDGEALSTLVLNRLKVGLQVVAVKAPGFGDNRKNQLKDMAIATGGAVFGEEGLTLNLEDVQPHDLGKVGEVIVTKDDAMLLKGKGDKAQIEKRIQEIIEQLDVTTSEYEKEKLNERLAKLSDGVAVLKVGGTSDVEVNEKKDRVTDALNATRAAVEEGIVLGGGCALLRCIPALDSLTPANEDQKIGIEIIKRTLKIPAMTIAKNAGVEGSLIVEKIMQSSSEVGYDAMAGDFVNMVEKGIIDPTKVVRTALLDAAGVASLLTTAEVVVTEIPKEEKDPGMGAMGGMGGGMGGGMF
T2 sequence (P61604 whole entry, further chain): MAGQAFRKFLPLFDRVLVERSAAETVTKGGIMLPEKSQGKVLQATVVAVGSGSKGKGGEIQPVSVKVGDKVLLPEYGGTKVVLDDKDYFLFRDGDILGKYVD

SMILES | IC50 [1] [µM] | IC50 [2] [µM] | IC50 [3] [µM] | IC50 [4] [µM] | EC50 [5] [µM] | EC50 [6] [µM] | EC50 [7] [µM] | EC50 [8] [µM] | EC50 [9] [µM] | EC50 [10] [µM] | IC50 [11] [µM] | IC50 [12] [µM] | EC50 [13] [µM] | EC50 [14] [µM] | EC50 [15] [µM] | EC50 [16] [µM] | EC50 [17] [µM] | EC50 [18] [µM] | EC50 [19] [µM]
O=C(Nc1ccc2nc(-c3ccco3)c(-c3ccco3)nc2c1)N1CCCC1 | 2.4 | 2.1 | > 62.5 | 4.7 | > 100 | > 100 | > 100 | > 100 | > 100 | > 100 | 13 | > 250 | > 100 | > 100 | > 100 | > 100 | > 100 | > 100 | > 100
O=C(NCCO)Nc1ccc2nc(-c3ccco3)c(-c3ccco3)nc2c1 | 2.6 | 1.4 | > 62.5 | 6.5 | > 100 | > 100 | > 100 | > 100 | > 100 | > 100 | 15 | > 250 | > 100 | > 100 | > 100 | > 100 | > 100 | > 100 | > 100
CCCCCCCCCC(=O)N[C@@H](Cc1c[nH]c2ccccc12)C(=O)N[C@@H](CC(N)=O)C(=O)N[C@@H](CC(=O)O)C(=O)N[C@@H]1C(=O)NCC(=O)N[C@@H](CCCN)C(=O)N[C@@H](CC(=O)O)C(=O)N[C@H](C)C(=O)N[C@@H](CC(=O)O)C(=O)NCC(=O)N[C@H](CO)C(=O)N[C@@H]([C@H](C)CC(=O)O)C(=O)N[C@@H](CC(=O)c2ccccc2N)C(=O)O[C@@H]1C [DAPTOMYCIN] | – | – | – | – | – | – | – | – | 33 | 5.7 | – | – | – | – | > 100 | > 100 | > 100 | > 100 | 5.7
CC1(C)S[C@@H]2[C@H](NC(=O)[C@H](N)c3ccccc3)C(=O)N2[C@H]1C(=O)O [AMPICILLIN] | – | – | – | – | – | – | – | – | 0.63 | 76 | – | – | – | – | 89 | 2.5 | 27 | > 100 | 0.059
CN(C)c1ccc(O)c2c1C[C@H]1C[C@H]3[C@H](N(C)C)C(O)=C(C(N)=O)C(=O)[C@@]3(O)C(O)=C1C2=O [MINOCYCLINE] | – | – | – | – | – | – | – | – | < 0.05 | 0.35 | – | – | – | – | 0.7 | < 0.05 | 2.4 | 1.5 | < 0.05
O=C(N[C@H](CO)[C@H](O)c1ccc([N+](=O)[O-])cc1)C(Cl)Cl [CHLORAMPHENICOL] | – | – | – | – | – | – | – | – | 2.1 | 2.3 | – | – | – | – | 1.4 | 65 | 16 | 2.2 | 2.2
CN[C@@H]1[C@H](O[C@H]2[C@H](O[C@H]3[C@H](O)[C@@H](O)[C@H](N=C(N)N)[C@@H](O)[C@@H]3N=C(N)N)O[C@@H](C)[C@]2(O)C=O)O[C@@H](CO)[C@H](O)[C@H]1O [STREPTOMYCIN] | – | – | – | – | – | – | – | – | 50 | > 100 | – | – | – | – | 3.4 | > 100 | 2.9 | > 100 | 3.6
CO[C@H]1/C=C/O[C@@]2(C)Oc3c(C)c(O)c4c(O)c(c(/C=N/N5CCN(C)CC5)c(O)c4c3C2=O)NC(=O)/C(C)=C\C=C\[C@H](C)[C@H](O)[C@@H](C)[C@@H](O)[C@@H](C)[C@H](OC(C)=O)[C@@H]1C [RIFAMPIN] | – | – | – | – | – | – | – | – | 1.2 | 0.15 | – | – | – | – | 5.4 | 0.47 | 5.2 | 6.2 | < 0.05
COc1cc(/C=C2/C(=N)N3N=C(CC(C)C)SC3=NC2=O)ccc1OC(=O)c1ccc(F)cc1 | 25 | – | > 62.5 | 24 | > 100 | > 100 | 25 | 13 | > 100 | > 100 | 26 | > 250 | > 100 | > 100 | > 100 | > 100 | > 100 | > 100 | > 100
CC(=O)c1cc2c(cc1NC(=O)c1ccccc1Br)OCCO2 | – | – | > 62.5 | – | > 100 | > 100 | > 100 | > 100 | > 100 | > 100 | > 100 | > 250 | > 100 | > 100 | > 100 | > 100 | > 100 | > 100 | > 100
NC[C@H]1O[C@H](O[C@H]2[C@H](O)[C@@H](O[C@H]3O[C@H](CO)[C@@H](O)[C@H](N)[C@H]3O)[C@H](N)C[C@@H]2N)[C@H](O)[C@@H](O)[C@@H]1O [KANAMYCIN] | – | – | – | – | – | – | – | – | > 100 | > 100 | – | – | – | – | 45 | 16 | 25 | 37 | 8.2
